Experimental findings from PMC12597218 (Chemmedchem, 2025) are described below.

The term IC50 denotes the concentration needed to halve the response being measured. Low readings indicate inhibition by little substance, high ones a need for much substance. By solubility is commonly meant the dissolved amount per volume that the medium holds. The low end stands for little dissolved substance, the high end for much dissolved substance. In general, Papp refers to a coefficient for how fast a substance crosses the barrier. Read a high Papp as fast passage. In general, CLint scaled refers to a measure of how fast metabolising enzymes remove a compound, apart from limits set by blood flow. A lower CLint scaled goes with slow turnover. Broadly, the fraction unbound is free concentration divided by total concentration.

Values after ≈ are worked out from the molar mass of the structure shown.

Data set [1] relates to Nrf2 (ARE stimulation) in HEK293‐ARE‐Luc reporter cell line. The data set is described as follows: Intracellular Nrf2 activation assay. The class given is cell-based. Conditions: 24 h; for Nrf2 activity, fold change in luminescence intensity compared with the control group: test sample 10 μM, n = 3; for Intracellular Nrf2 activating effect at lower concentration (dose‐dependency): 5 μM. The gist of the method:
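HEK293‐ARE‐Luc (NRF2/ARE luciferase stable line) cells (2.0 × 10⁴/well) were grown 24 h, then given test compound in DMSO (1, 2.5, 5 or 10 μM) for 24 h. One‐step luciferase reagent was added for 15 min at room temperature and luminescence read. Activation is expressed as the luminescence ratio to vehicle control, n = 3. tBHQ served as reference.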

The next data set deals with HEK293‐ARE‐Luc cells. The data set is described as follows: Cytotoxicity. The class given is cell-based. The conditions noted are these: concentrations up to 50 μM. The gist of the method:
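HEK293‐ARE‐Luc cells (5.0 × 10⁴/well; DMEM, 10% FBS, 37 °C, 5% CO₂) were grown 24 h, then exposed to test compound added in DMSO for 24 h. CCK‐8 (WST‐8) reagent was added for 4 h and absorbance read at 420 nm. Cell viability was calculated, n = 3.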

Data set [2] has as its target Keap1‐DC domain and the ETGE‐motif fragment peptide of Nrf2 (Homo sapiens, UniProt Q14145). The data set is described as follows: Fluorescence polarization. The class given is binding. An outline of the steps:
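Fluorescence polarization read-out, using a commercial Keap1–Nrf2 inhibitor screening kit run according to the manufacturer's protocol with slight modifications.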

The nature of another data set: Solubility in PBS. The class given is physicochemical. Conditions: 37 °C, pH 7.4, aqueous buffer, kinetic from dmso stock. An outline of the steps: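 A 10 mM DMSO stock of test compound was diluted into PBS and rotated at 1,000 rpm, 37 °C, for 4 h. The solution was filtered through a 0.45 μm PVDF membrane by centrifugation. […] Two technical replicates.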
A short description of data set [3]: Parallel artificial membrane permeability assay. The class given is in vitro ADME. Conditions: PAMPA. For orientation: The PAMPA barrier holds no transporters, so it reflects passive diffusion.
Data set [4] in a line: Metabolic stability in human liver microsomes. The class given is in vitro ADME. Conditions: pH 7.4. An outline of the steps: (§1)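 Test compound (1 μM) with human or mouse liver microsomes (0.2 mg mL⁻¹), 1 mM EDTA and 0.1 M phosphate (pH 7.4) was preincubated 5 min. Reaction was started with 1 mM NADPH (final) and run 30 min at 37 °C. Samples were quenched in acetonitrile with methyltestosterone internal standard, and parent loss versus time zero was measured by LC–MS/MS. CLint was scaled using 48.8/45.4 mg protein per g liver and 25.7/87.5 g liver per kg (human/mouse). Two technical replicates.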
Background: Microsomes from liver hold many membrane-bound enzymes, among them those of drug oxidation.

Data set [5] in a line: Metabolic stability in mouse liver microsomes. The class given is in vitro ADME. The conditions noted are these: pH 7.4. The gist of the method: as §1
A further data set is described as follows: Protein binding ratio. The class given is in vitro ADME. The conditions noted are these: bovine, 10% FBS (fetal bovine serum), pH 7.4. The gist of the method: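 Test compound (1 μM) in 10% FBS (150 μL) was dialysed against 150 μL of 0.1 M phosphate buffer (pH 7.4) across a 12–14 kDa MWCO membrane, 37 °C, 6 h, 80 rpm. Buffer and serum samples were matrix‐matched, precipitated with acetonitrile/IS, and analysed by LC‐MS/MS. fu = C_buffer/C_plasma. Two technical replicates.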

For a further data set, the system named is HO‐1 and NQO1 mRNA. The data set is described as follows: Nrf2 target gene mRNA expression in RAW264.7 cells. Conditions: 8 h. The class given is cell-based, Murine. The gist of the method:
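RAW264.7 murine macrophage‐like cells (DMEM, 10% FBS, 37 °C, 5% CO₂) were treated with test compound for 8 h. HO‐1 and NQO1 mRNA were then measured by quantitative real‐time RT‐PCR with gene‐specific primers, with GAPDH primers also listed. Experiments were independent, at least three times. Mean ± SD.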

In data set [6] the test system is LPS‐stimulated RAW264.7 cells. Nature of the data set: Anti‐inflammatory effect in LPS‐stimulated RAW264.7 cells. The class given is cell-based, Murine. The conditions noted are these: RAW264.7, pretreated 8 h. The gist of the method:
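For NO, RAW264.7 cells (5 × 10⁵ cells/500 μL; DMEM, 10% FBS, 37 °C, 5% CO₂) were treated with test compound, given LPS (1 μg mL⁻¹) after 8 h, and incubated 16 h at 37 °C. Supernatant was mixed with Griess reagent and absorbance read at 540 nm. NO was quantified against a NaNO₂ standard. Mean ± SD.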

[7] abbreviates: LPS 1 μg mL^−1, ELISA and RT‐PCR.

Chain of Keap1‐DC domain and the ETGE‐motif fragment peptide of Nrf2 (Q14145 2-624 limits assumed): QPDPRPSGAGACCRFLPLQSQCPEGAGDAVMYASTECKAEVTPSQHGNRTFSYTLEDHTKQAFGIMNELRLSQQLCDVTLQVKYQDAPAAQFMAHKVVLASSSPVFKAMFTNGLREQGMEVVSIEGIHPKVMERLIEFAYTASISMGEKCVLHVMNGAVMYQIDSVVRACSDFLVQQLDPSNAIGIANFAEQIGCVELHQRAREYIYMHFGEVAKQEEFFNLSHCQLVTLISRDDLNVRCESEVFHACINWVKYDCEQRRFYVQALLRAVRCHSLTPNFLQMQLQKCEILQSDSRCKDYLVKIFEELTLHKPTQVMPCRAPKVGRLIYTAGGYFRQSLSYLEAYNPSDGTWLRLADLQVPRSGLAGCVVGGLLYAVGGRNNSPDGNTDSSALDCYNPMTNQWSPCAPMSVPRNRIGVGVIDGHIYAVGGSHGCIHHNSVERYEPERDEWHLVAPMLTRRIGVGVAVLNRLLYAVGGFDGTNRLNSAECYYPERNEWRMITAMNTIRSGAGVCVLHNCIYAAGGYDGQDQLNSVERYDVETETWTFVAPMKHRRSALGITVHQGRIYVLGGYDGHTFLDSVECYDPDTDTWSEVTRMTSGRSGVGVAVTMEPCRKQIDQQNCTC

Consider `CCOc1ccc(S(=O)(=O)Nc2cc(CC(=O)Nc3ccccc3)c(NS(=O)(=O)c3ccc(OCC)cc3)c3ccccc23)cc1` [Compound 5h, 2‐(1,4‐Bis((4‐ethoxyphenyl)sulfonamido)naphthalen‐2‐yl)‐N‐phenylacetamide], for which the “Nrf2 activity, fold change in luminescence intensity compared with the control group” value (“Nrf2 activity, fold change” for short) in data set [1] was “no effect on Nrf2 activity”.
On to `CCOc1ccc(S(=O)(=O)Nc2cc(CC(=O)N3CCCC3)c(NS(=O)(=O)c3ccc(OCC)cc3)c3ccccc23)cc1` [Compound 5i, N,N′‐(2‐(2‐Oxo‐2‐(pyrrolidin‐1‐yl)ethyl)naphthalene‐1,4‐diyl)bis(4‐ethoxybenzenesulfonamide)], for which the “Intracellular Nrf2 activating effect at lower concentration (dose‐dependency)” value in data set [1] is reported as “notable activity”. The “Cytotoxicity (WST‐8 assay)” value in the data set with HEK293‐ARE‐Luc cells was “did not exhibit cytotoxicity”. In data set [2], the midpoint of inhibition, the IC50, lay at 1070 ± 40 nM. The same compound had a solubility at 4 h in “Solubility in PBS” of 2.65 µM (≈ 1.69 µg/mL). The compound also gave a Papp at 4 h in data set [3] of 3.06 ×10⁻⁶ cm/s. Further, the intrinsic metabolic clearance (CLint scaled) at 1 μM in data set [4] worked out at 546 mL/min/kg. The intrinsic metabolic clearance (CLint scaled) at 1 μM in data set [5] came out at 2290 mL/min/kg. Also, the free fraction (fraction unbound) at 6 h, 1 μM in the data set “Protein binding ratio” is below 0.0342. The “NQO1 mRNA expression, increase” value in the data set with HO‐1 and NQO1 mRNA (12.5 µM and higher concentrations) is recorded as “approximately 50 fold”. Further, the “HO‐1 mRNA expression” value with HO‐1 and NQO1 mRNA (12.5 μM) is recorded as “significantly upregulated”. In addition, the “HO‐1 mRNA expression at higher concentrations” value in the data set with HO‐1 and NQO1 mRNA (concentrations above 12.5 μM) is “downregulated the gene relative to the peak expression”. For the same compound, in data set [6] (setting [7]), the CCL2 expression entry is on record as “dose‐dependent reduction” and the “TNF‐α expression” value is given as “dose‐dependent reduction”. In addition, the “Nitric oxide (NO) level” value in data set [6] (LPS 1 μg mL^−1, Griess reagent) is “dose‐dependent reduction”. The iNOS expression result in data set [6] (LPS 1 μg mL^−1, RT‐PCR) is listed as “dose‐dependent reduction”.
For the compound `CCOc1ccc(S(=O)(=O)Nc2cc(CC(=O)N3CCCCC3)c(NS(=O)(=O)c3ccc(OCC)cc3)c3ccccc23)cc1` [Compound 5j, N,N′‐(2‐(2‐Oxo‐2‐(piperidin‐1‐yl)ethyl)naphthalene‐1,4‐diyl)bis(4‐ethoxybenzenesulfonamide)], in data set [1], the “Intracellular Nrf2 activating effect at lower concentration (dose‐dependency)” value is “notable activity” and the “Nrf2 activity, fold change” value was “notable Nrf2 activation effects”. The same compound had an IC50 in [2] of 2430 ± 170 nM.
In data set [3], `Cc1cc(=O)n(-c2ccccc2)n1C` [antipyrine] yielded an apparent permeability (Papp) at 4 h of 23.1 ×10⁻⁶ cm/s.
As to `COCCc1ccc(OCC(O)CNC(C)C)cc1` (stereo not shown) [metoprolol], the apparent permeability coefficient (Papp) at 4 h in data set [3] turned out to be 1.85 ×10⁻⁶ cm/s.
As for `CC(C)(C)c1cc(O)ccc1O` [tBHQ, tert‐butylhydroquinone, reference compound], the “Nrf2 activity, fold change” value in [1] is reported as “approximately tenfold”.
